Molecules are shown by their SMILES. Values after ≈ are worked out from the molar mass of the structure shown. Where only a bound is given, the exact number is not on record here.

This is an account of results in ChEMBL document CHEMBL1140069, “In vitro antifungal activity of polyfunctionalized 2-(hetero)arylquinolines prepared through imino Diels-Alder reactions” (2008).

What all share (assay type): functional
The subject of experiment [1] is Aspergillus flavus. Briefly: Antifungal activity against Aspergillus flavus ATCC 9170 after 48 hrs by broth microdilution technique. The following applies: ATCC 9170, 48 h. The method in brief: (§1)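 CLSI broth microdilution: M-27 A2 for yeasts and M-38 A for filamentous fungi. Medium is RPMI-1640 buffered to pH 7.0 with MOPS. Compound is diluted twofold from 250 to 0.98, final DMSO ≤2%. Inoculum is 1–5 × 10³ CFU/mL. Plates are incubated at 35 °C in a moist, dark chamber and read visually at 48 h. MIC100 is the lowest concentration giving total growth inhibition versus drug-free control.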
In general terms: Dilution methods test growth across graded concentrations, often in twofold steps.

For experiment [2], the system named is Aspergillus fumigatus. Description: Antifungal activity against Aspergillus fumigatus ATTC 26934 after 48 hrs by broth microdilution technique. In short, it runs like this: as §1
Experiment [3] concerns Cryptococcus neoformans. Briefly: Antifungal activity against Cryptococcus neoformans ATCC 32264 after 48 hrs by broth microdilution technique. To be noted: ATCC 32264, 48 h. The method in brief: as §1
Experiment [4] deals with Aspergillus niger. Description: Antifungal activity against Aspergillus niger ATCC 9029 after 48 hrs by broth microdilution technique. To be noted: ATCC 9029, 48 h. In short, it runs like this:
as §1

For experiment [5], the system named is Trichophyton rubrum. Description: Antifungal activity against Trichophyton rubrum C110 after 48 hrs by broth microdilution technique. The following applies: read-out: MIC. In short, it runs like this: as §1
In experiment [6] the test system is Saccharomyces cerevisiae. Description: Antifungal activity against Saccharomyces cerevisiae ATCC 9763 after 48 hrs by broth microdilution technique. The following applies: ATCC 9763, 48 h. The method in brief:
as §1

Experiment [7] concerns Nannizzia gypsea. Briefly: Antifungal activity against Microsporum gypseum C115 after 48 hrs by broth microdilution technique. In short, it runs like this:
as §1

In experiment [8] the test system is Candida albicans. Description: Antifungal activity against Candida albicans ATCC 10231 after 48 hrs by broth microdilution technique. To be noted: ATCC 10231, 48 h. The method in brief: as §1
The subject of experiment [9] is Trichophyton mentagrophytes. Briefly: Antifungal activity against Trichophyton mentagrophytes ATCC 9972 after 48 hrs by broth microdilution technique. The following applies: ATCC 9972, 48 h. The method in brief: as §1

For the molecule `Cc1ccc([N+](=O)[O-])c2c(C)cc(-c3ccncc3)nc12`, the MIC in experiment [1], in [2], in experiment [3], in experiment [4], in experiment [5] and in [6] was more than 250 µg/mL throughout. Besides, the MIC in experiment [7], in experiment [8] and in [9] was more than 250 µg/mL throughout.

`Nc1cccc(-c2ccc3cc(Cl)ccc3n2)c1`: the minimal inhibitory concentration (MIC) (commonly the least concentration at which growth counts as inhibited) was more than 250 µg/mL in experiment [1]; more than 250 µg/mL in [2]; more than 250 µg/mL in experiment [3]; more than 250 µg/mL in [4]; 125 µg/mL (≈ 491 µM) in experiment [5]; more than 250 µg/mL in experiment [6]. The minimum inhibitory concentration (MIC) is 125 µg/mL (≈ 491 µM) in experiment [7], more than 250 µg/mL in [8] and 125 µg/mL (≈ 491 µM) in experiment [9].

For the molecule `CCc1ccc2ccc(-c3ccc4c(c3)OCO4)nc2c1`, the MIC in experiment [1], in experiment [2], in experiment [3], in experiment [4], in experiment [5] and in experiment [6] was more than 250 µg/mL throughout. For the same molecule, the minimal inhibitory concentration (MIC) in experiment [7], in [8] and in experiment [9] was more than 250 µg/mL throughout.

On to `COc1ccc2nc(-c3ccc4c(c3)OCO4)ccc2c1`, for which the minimum inhibitory concentration (MIC) in experiment [1], in [2], in experiment [3], in [4], in [5] and in experiment [6] was more than 250 µg/mL in each case. The MIC in [7], in experiment [8] and in experiment [9] was more than 250 µg/mL in each case.

On to `Clc1ccc2nc(-c3ccco3)ccc2c1`, for which the minimum inhibitory concentration (MIC) in experiment [1], in experiment [2], in experiment [3], in experiment [4], in experiment [5] and in experiment [6] was more than 250 µg/mL in each case. For the same molecule, the MIC in [7], in experiment [8] and in experiment [9] was more than 250 µg/mL throughout.

As for `Fc1ccc2nc(-c3ccccc3)ccc2c1`, the minimum inhibitory concentration (MIC) in [1] is more than 250 µg/mL; in [2], more than 250 µg/mL; in [3], more than 250 µg/mL; in experiment [4], more than 250 µg/mL; in [5], 250 µg/mL (≈ 1120 µM); in experiment [6] it was more than 250 µg/mL. In addition, the minimal inhibitory concentration (MIC) in [7] was 250 µg/mL (≈ 1120 µM); in experiment [8], more than 250 µg/mL; in experiment [9], 250 µg/mL (≈ 1120 µM).

Turning to `O=[N+]([O-])c1cccc(-c2ccc3cc(F)ccc3n2)c1`, the MIC in experiment [1], in experiment [2], in experiment [3], in [4], in experiment [5] and in [6] was more than 250 µg/mL in each case. Besides, the MIC in experiment [7], in [8] and in experiment [9] was more than 250 µg/mL each time.

Regarding `Cc1cc(-c2ccncc2)nc2c(C(C)C)ccc([N+](=O)[O-])c12`, the MIC in experiment [1], in [2], in experiment [3], in experiment [4], in experiment [5] and in experiment [6] was more than 250 µg/mL each time. For the same molecule, the minimum inhibitory concentration (MIC) in experiment [7], in experiment [8] and in experiment [9] was more than 250 µg/mL in each case.

Consider `O=[N+]([O-])c1cccc(-c2ccc3cc(Cl)ccc3n2)c1`, for which the minimum inhibitory concentration (MIC) in experiment [1], in experiment [2], in experiment [3], in experiment [4], in experiment [5] and in experiment [6] was more than 250 µg/mL each time. The MIC in experiment [7], in experiment [8] and in [9] was more than 250 µg/mL in each case.

Regarding `Cc1cc(-c2ccccc2)nc2ccccc12`, the minimum inhibitory concentration (MIC) was more than 250 µg/mL in [1]; more than 250 µg/mL in experiment [2]; 250 µg/mL (≈ 1140 µM) in [3]; more than 250 µg/mL in experiment [4]; 25 µg/mL (≈ 114 µM) in experiment [5]; more than 250 µg/mL in [6]. Besides, the results for the minimum inhibitory concentration (MIC) in [7], in [8] and in experiment [9] were 12.5 µg/mL (≈ 57 µM), more than 250 µg/mL and 12.5 µg/mL (≈ 57 µM), respectively.

Regarding `CCc1ccc2nc(-c3ccccc3)ccc2c1`, the MIC in experiment [1] is more than 250 µg/mL; in experiment [2] it was more than 250 µg/mL; in experiment [3], more than 250 µg/mL; in experiment [4] it was more than 250 µg/mL; in experiment [5], 250 µg/mL (≈ 1070 µM); in [6], more than 250 µg/mL. Further, the minimal inhibitory concentration (MIC) was 250 µg/mL (≈ 1070 µM) in experiment [7], more than 250 µg/mL in experiment [8] and 250 µg/mL (≈ 1070 µM) in experiment [9].

Consider `CCc1cccc2c(C)cc(-c3ccncc3)nc12`, for which the MIC in experiment [1], in experiment [2], in experiment [3], in experiment [4], in [5] and in experiment [6] was more than 250 µg/mL throughout. Further, the minimal inhibitory concentration (MIC) in experiment [7], in experiment [8] and in experiment [9] was more than 250 µg/mL throughout.

Turning to `Clc1ccc2nc(-c3cccs3)ccc2c1`, the MIC in experiment [1], in [2], in experiment [3], in [4], in [5] and in experiment [6] was more than 250 µg/mL in each case. Further, the minimum inhibitory concentration (MIC) in [7], in experiment [8] and in experiment [9] was more than 250 µg/mL throughout.

Consider `O=[N+]([O-])c1ccc2nc(-c3ccccc3)ccc2c1`, for which the MIC in experiment [1], in experiment [2], in [3], in experiment [4], in experiment [5] and in experiment [6] was more than 250 µg/mL each time. For the same molecule, the MIC in experiment [7], in [8] and in experiment [9] was more than 250 µg/mL throughout.

On to `COc1ccc2nc(-c3cccs3)ccc2c1`, for which the MIC in [1], in experiment [2], in experiment [3], in experiment [4], in experiment [5] and in [6] was more than 250 µg/mL throughout. In addition, the minimum inhibitory concentration (MIC) in [7], in experiment [8] and in [9] was more than 250 µg/mL throughout.

Turning to `CCc1ccc2nc(-c3cccc([N+](=O)[O-])c3)ccc2c1`, the minimum inhibitory concentration (MIC) in experiment [1], in experiment [2], in experiment [3], in experiment [4], in experiment [5] and in experiment [6] was more than 250 µg/mL throughout. Moreover, the minimum inhibitory concentration (MIC) in experiment [7], in [8] and in experiment [9] was more than 250 µg/mL throughout.

On to `Cc1cc(C)c2ccc(-c3ccccc3)nc2c1`, for which the MIC in experiment [1], in experiment [2], in experiment [3], in experiment [4], in [5] and in experiment [6] was more than 250 µg/mL each time. The MIC in experiment [7], in [8] and in experiment [9] was more than 250 µg/mL each time.

For the molecule `Cc1ccc2nc(-c3ccc4c(c3)OCO4)ccc2c1`, the minimum inhibitory concentration (MIC) in experiment [1], in [2], in [3], in experiment [4], in experiment [5] and in experiment [6] was more than 250 µg/mL throughout. Moreover, the minimal inhibitory concentration (MIC) in experiment [7], in experiment [8] and in [9] was more than 250 µg/mL each time.

`c1ccc2nc(-c3ccc4c(c3)OCO4)ccc2c1`: the MIC in [1], in experiment [2], in experiment [3], in experiment [4], in experiment [5] and in [6] was more than 250 µg/mL in each case. For the same molecule, the minimum inhibitory concentration (MIC) in [7], in experiment [8] and in experiment [9] was more than 250 µg/mL throughout.

Take `Clc1ccc2nc(-c3ccccc3)ccc2c1`: the minimal inhibitory concentration (MIC) in experiment [1], in experiment [2], in experiment [3], in [4], in experiment [5] and in [6] was more than 250 µg/mL in each case. The minimum inhibitory concentration (MIC) in experiment [7], in [8] and in [9] was more than 250 µg/mL in each case.

On to `Oc1ccc2nc(-c3ccccc3)ccc2c1`, for which the minimal inhibitory concentration (MIC) in experiment [1] is more than 250 µg/mL; in [2], more than 250 µg/mL; in experiment [3], more than 250 µg/mL; in [4] it was more than 250 µg/mL; in [5] it was 125 µg/mL (≈ 565 µM); in experiment [6] it was more than 250 µg/mL. Also, the values for the minimal inhibitory concentration (MIC) in experiment [7], in experiment [8] and in experiment [9] were 125 µg/mL (≈ 565 µM), more than 250 µg/mL and 250 µg/mL (≈ 1130 µM), respectively.

With `COc1ccc2nc(-c3ccco3)ccc2c1`, the MIC in experiment [1] is more than 250 µg/mL; in experiment [2] it was more than 250 µg/mL; in experiment [3], more than 250 µg/mL; in experiment [4], more than 250 µg/mL; in experiment [5], 125 µg/mL (≈ 555 µM); in experiment [6] it was more than 250 µg/mL. Also, the results for the minimum inhibitory concentration (MIC) in [7], in experiment [8] and in experiment [9] were 125 µg/mL (≈ 555 µM), more than 250 µg/mL and 125 µg/mL (≈ 555 µM), respectively.

For `COc1cc(OC)c2nc(-c3ccc4c(c3)OCO4)ccc2c1`, the MIC in [1], in experiment [2], in experiment [3], in experiment [4], in experiment [5] and in [6] was more than 250 µg/mL each time. The minimal inhibitory concentration (MIC) in experiment [7], in experiment [8] and in experiment [9] was more than 250 µg/mL each time.

Regarding `c1ccc(-c2ccc3cc4c(cc3n2)OCO4)cc1`, the minimal inhibitory concentration (MIC) in experiment [1] was more than 250 µg/mL; in experiment [2], more than 250 µg/mL; in experiment [3], 125 µg/mL (≈ 501 µM); in experiment [4] it was more than 250 µg/mL; in experiment [5], 250 µg/mL (≈ 1000 µM); in experiment [6], more than 250 µg/mL. Moreover, the results for the MIC in experiment [7], in [8] and in experiment [9] were 250 µg/mL (≈ 1000 µM), more than 250 µg/mL and 250 µg/mL (≈ 1000 µM), respectively.
